From paper PMC2933382 (Biochemistry, 2010)
Where two headings read alike, the source gives them in different places.

Key:
[1] = target: T1, AeSCP-2 (Aedes aegypti, UniProt Q86PR3); experiment: Initial ligand competition assay; type: binding; conditions: Fig. 1; NBD-cholesterol 1.25 µM, competitive ligand 0.005 to 5 µM
T1 sequence (Q86PR3 1-110): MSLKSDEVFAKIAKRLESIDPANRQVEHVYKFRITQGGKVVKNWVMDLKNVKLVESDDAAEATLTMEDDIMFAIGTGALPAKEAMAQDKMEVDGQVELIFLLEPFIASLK

[2] = target: AeSCP-2 F32A mutant (Aedes aegypti, UniProt Q86PR3, F32A); experiment: NBD-cholesterol binding to recombinant AeSCP-2 mutant
[3] = target: T2, AeSCP-2 Y30A mutant (Aedes aegypti, UniProt Q86PR3, Y30A); experiment: as above
[4] = target: AeSCP-2 F105A mutant (Aedes aegypti, UniProt Q86PR3, F105A); experiment: as above
[5] = target: T3, AeSCP-2 F32W mutant (Aedes aegypti, UniProt Q86PR3, F32W); experiment: as above; conditions: 0.5 µM NBD-cholesterol, protein 0.01 to 10 µM, mean (standard deviation)
[6] = target: T4, AeSCP-2 M90L mutant (Aedes aegypti, UniProt Q86PR3, M90L); experiment: as above
[7] = target: T5, AeSCP-2 wild-type (Aedes aegypti, UniProt Q86PR3); experiment: NBD-cholesterol binding to recombinant AeSCP-2; conditions: wt; 0.5 µM NBD-cholesterol, protein 0.01 to 10 µM; mean (standard deviation)
T5 sequence (Q86PR3 1-110): T1 sequence (Q86PR3 1-110)

[8] = target: T6, AeSCP-2 W44E mutant (Aedes aegypti, UniProt Q86PR3, W44E); experiment: NBD-cholesterol binding to recombinant AeSCP-2 mutant
[9] = target: T7, AeSCP-2 F105W mutant (Aedes aegypti, UniProt Q86PR3, F105W); experiment: as above; conditions: 0.5 µM NBD-cholesterol, protein 0.01 to 10 µM, mean (standard deviation)
[10] = target: T8, AeSCP-2 F9W/W44F mutant (Aedes aegypti, UniProt Q86PR3, F9W/W44F); experiment: as above
[11] = target: T1, AeSCP-2; conditions: read-out: IC50 (suppression of NBD-cholesterol binding); cited from earlier work
[12] = target: T9, wild type AeSCP-2 (Aedes aegypti, UniProt Q86PR3); type: binding; conditions: 50 µM SCPI; wild type AeSCP-2 at 10 µM; Fig. 6A
T9 sequence (Q86PR3 1-110): T1 sequence (Q86PR3 1-110)
Outline: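 Intrinsic Trp (single residue, W44) fluorescence of purified recombinant native AeSCP-2, with and without SCP-2 inhibitor. Run in 100 µL of 50 mM Tris-HCl, pH 8.0, at 25 °C. Excitation at 280 nm; emission scanned 320–390 nm. Difference spectra were made by subtracting buffer and inhibitor-alone spectra.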

[13] = test system: wild type AeSCP-2 denatured in 6.5 M guanidine hydrochloride; experiment: Intrinsic tryptophan fluorescence, denatured protein negative control; type: binding, Aedes aegypti; conditions: Fig. 6B
Outline: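 Negative control: recombinant AeSCP-2 denatured in 6.5 M guanidine-HCl in 50 mM Tris-HCl, pH 7.4, scanned with and without inhibitor. Excitation at 280 nm; emission read 320–390 nm. Buffer and inhibitor-alone spectra were subtracted to give difference spectra.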

[14] = target: T4, AeSCP-2 M90L mutant; type: binding; conditions: Fig. 6D
[15] = target: T8, AeSCP-2 F9W/W44F mutant; type: binding; conditions: Fig. 6C
[16] = test system: Aag-2 cells; type: cell-based, Aedes aegypti; conditions: for Incorporation of [3H]cholesterol: Fig. 4; for Incorporation of [3H]palmitic acid: Fig. 5
[17] = target: T7, AeSCP-2 F105W mutant; experiment: Ligand competition assay with NBD-cholesterol; type: binding
[18] = target: T2, AeSCP-2 Y30A mutant; experiment: Ligand competition assay with NBD-cholesterol; type: binding
[19] = within the lipid bilayer; cited from earlier work
[20] = target: T3, AeSCP-2 F32W mutant; experiment: Ligand competition assay with NBD-cholesterol; type: binding
[21] = target: AeSCP-2 W44A mutant (Aedes aegypti, UniProt Q86PR3, W44A); experiment: Ligand competition assay with NBD-cholesterol; type: binding
[22] = target: T9, wild type AeSCP-2; experiment: Ligand competition assay with NBD-cholesterol; type: binding
[23] = target: recombinant AeSCP-2; conditions: radiolabelled cholesterol; cited from earlier work
[24] = target: T6, AeSCP-2 W44E mutant; experiment: Ligand competition assay with NBD-cholesterol; type: binding
[25] = target: T4, AeSCP-2 M90L mutant; experiment: Ligand competition assay with NBD-cholesterol; type: binding

## CC(C)CCC[C@@H](C)[C@H]1CC[C@H]2C3=CC=C4C[C@@H](O)CC[C@]4(C)[C@H]3CC[C@]12C [7-dehydrocholesterol]
[1]
  Competition with NBD-cholesterol for binding to AeSCP-2: did not appear to compete

## C[C@H](CNc1ccc([N+](=O)[O-])c2nonc12)[C@H]1CC[C@H]2[C@@H]3CC=C4C[C@@H](O)CC[C@]4(C)[C@H]3CC[C@]12C [NBD-cholesterol, 22-(N-(7-nitrobenz-2-oxa-1,3-diazol-4-yl)amino)-23,24-bisnor-5-cholen-3β-o]
[2]; F32A vs. wt
  Fold of Kd change: 18.71
[2]; F32A, 0.5 µM NBD-cholesterol, protein 0.01 to 10 µM, mean (standard deviation)
  Kd: 6.36 µM
[3]; Y30A vs. wt
  Fold of Kd change: 0.73
[3]; Y30A, 0.5 µM NBD-cholesterol, protein 0.01 to 10 µM, mean (standard deviation)
  Kd: 0.25 µM
[4]; F105A vs. wt
  Fold of Kd change: 3.38
[4]; F105A, 0.5 µM NBD-cholesterol, protein 0.01 to 10 µM, mean (standard deviation)
  Kd: 1.15 µM
[5]
  Kd: 4.94 µM
[6]; M90L vs. wt
  Fold of Kd change: 8.09
[6]; M90L, 0.5 µM NBD-cholesterol, protein 0.01 to 10 µM, mean (standard deviation)
  Kd: 2.75 µM
[7]
  Kd: 0.34 µM
[8]; W44E vs. wt
  Fold of Kd change: 12.35
[8]; W44E, 0.5 µM NBD-cholesterol, protein 0.01 to 10 µM, mean (standard deviation)
  Kd: 4.2 µM
[9]
  Kd: 1.32 µM
[10]; F9W/W44F vs. wt
  Fold of Kd change: 2.68
[10]; F9W/W44F, 0.5 µM NBD-cholesterol, protein 0.01 to 10 µM, mean (standard deviation)
  Kd: 0.91 µM

## Br.CC(=O)Nc1ccc(Nc2nc(-c3ccc(Cl)c(Cl)c3)cs2)cc1 [SCPI-1, N-4-{[4-(3,4-dichlorophenyl)-1,3-thiazol-2-yl]amino}phenyl)aetamide hydrobromide]
[11]
  IC50: < 0.4 µM

## Br.CC(=O)Nc1ccc(Nc2nc(-c3ccc(Cl)c(Cl)c3)cs2)cc1 [SCPI-1]
[12]
  Effect on tryptophan intrinsic fluorescence signal: significant decrease
[13]
  Quenching of tryptophan intrinsic fluorescence, denatured protein: no significant quenching
[14]
  Effect on tryptophan intrinsic fluorescence: still quenched
[15]
  Effect on tryptophan intrinsic fluorescence: still quenched

## COc1cccc(-n2sc3c(c2=S)-c2cc(Cl)ccc2NC3(C)C)c1 [SCPI-2, 8-chloro-2-(3-methoxyphenyl)-4,4-dimethyl-4,5-dihydroisothiazol[5,4-c]quinoline-1(2H)-thione]
[12]
  Effect on tryptophan intrinsic fluorescence signal: significant decrease
[13]
  Quenching of tryptophan intrinsic fluorescence, denatured protein: no significant quenching
[14]
  Effect on tryptophan intrinsic fluorescence: did not affect
[15]
  Effect on tryptophan intrinsic fluorescence: did not affect
[11]
  IC50: < 0.4 µM

## [3H]C1C([3H])[C@@]2(C)C(=CC[C@H]3[C@@H]4CC[C@H]([C@H](C)CCCC(C)C)[C@@]4(C)CC[C@@H]32)C[C@H]1O (stereo partly shown) [[^3H]cholesterol, [1,2-^3H (N)]-cholesterol]
[16]; cells over-expressing AeSCP-2 mutants F32A, W44E, M90L, and F105A
  Incorporation of [3H]cholesterol: did not increase
[16]; cells over-expressing wild type AeSCP-2 vs. empty vector
  Incorporation of [3H]cholesterol: increased significantly

## [3H]C(CCCCCC)C([3H])CCCCCCCC(=O)O (stereo not shown) [[^3H]palmitic acid, [9,10-^3H]-palmitic acid]
[16]; cells transfected with either empty or AeSCP-2 wild type expression vectors
  Incorporation of [3H]palmitic acid: no increase
[16]; over-expression of AeSCP-2 mutants
  Incorporation of [3H]palmitic acid: did not affect

## CC(C)CCC[C@@H](C)[C@H]1CC[C@H]2[C@@H]3CC=C4C[C@@H](O)CC[C@]4(C)[C@H]3CC[C@]12C [cholesterol]
[17]
  EC50: 0.474 µM
[12]
  Effect on tryptophan intrinsic fluorescence signal: does not produce a quenching
[18]
  EC50: 0.282 µM
[19]
  flip-flop rate t1/2: 1 to 2 min
[20]
  EC50: 0.447 µM
[21]
  EC50: 0.072 µM
[22]
  EC50: 0.211 µM
[1]
  Competition with NBD-cholesterol for binding to AeSCP-2: competed with the NBD-cholesterol for binding to AeSCP-2 in a dose-dependent fashion
[23]
  Kd: 0.01 µM

## CCCCCCCCCCCCCCCC(=O)O [palmitic acid]
[17]
  EC50: 0.175 µM
[18]
  EC50: 0.1 µM
[24]
  EC50: 0.075 µM
[25]
  EC50: 0.127 µM
[20]
  EC50: 0.398 µM
[21]
  EC50: 0.127 µM
[22]
  EC50: 0.348 µM
[1]
  Competition with NBD-cholesterol for binding to AeSCP-2: also competed with NBD-cholesterol for binding to AeSCP-2

## CC[C@H](CC[C@@H](C)[C@H]1CC[C@H]2[C@@H]3CC=C4C[C@@H](O)CC[C@]4(C)[C@H]3CC[C@]12C)C(C)C [β-sitosterol]
[17]
  EC50: 0.083 µM
[18]
  EC50: 0.096 µM
[24]
  EC50: 0.042 µM
[25]
  EC50: 0.046 µM
[20]
  EC50: 0.061 µM
[21]
  EC50: 0.112 µM
[22]
  EC50: 0.142 µM
[1]
  Competition with NBD-cholesterol for binding to AeSCP-2: also competed with NBD-cholesterol for binding to AeSCP-2
